From ChEMBL document CHEMBL2046406 (J Med Chem, 2012)
Activity calls are given as the source filed them. No cut-off for these calls is given here.

How the values were obtained:
[1] = molecular target: T1, Delta-type opioid receptor (Homo sapiens, UniProt P41143); assay: Displacement of [3H]-naltrindole from human delta opioid receptor expressed in CHO cells at 10 uM after 3 hrs by scintillation counting; format: cell-based
[2] = species on record: Homo sapiens; assay: Selectivity index, ratio of inhibition of human delta opioid receptor to inhibition of human mu opioid receptor
[3] = molecular target: T2, Kappa-type opioid receptor (Homo sapiens, UniProt P41145); assay: Displacement of [3H]-U69,593 from human kappa opioid receptor expressed in CHO cells at 10 uM after 60 mins by scintillation counting; format: cell-based
T2 sequence (P41145 whole entry): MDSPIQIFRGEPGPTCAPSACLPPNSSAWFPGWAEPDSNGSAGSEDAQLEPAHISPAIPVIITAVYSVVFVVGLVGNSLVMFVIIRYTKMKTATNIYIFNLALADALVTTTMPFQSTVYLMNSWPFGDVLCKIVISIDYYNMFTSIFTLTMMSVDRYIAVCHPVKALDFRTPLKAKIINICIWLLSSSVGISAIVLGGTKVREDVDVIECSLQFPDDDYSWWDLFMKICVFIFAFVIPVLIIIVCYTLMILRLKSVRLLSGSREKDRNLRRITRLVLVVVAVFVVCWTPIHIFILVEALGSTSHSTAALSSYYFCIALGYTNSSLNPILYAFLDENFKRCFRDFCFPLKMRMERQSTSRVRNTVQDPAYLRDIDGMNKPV

[4] = species on record: Homo sapiens; assay: Selectivity index, ratio of inhibition of human kappa opioid receptor to inhibition of human mu opioid receptor
[5] = molecular target: T3, Mu-type opioid receptor (Homo sapiens, UniProt P35372); assay: biochemical; format: cell-based, CHO
T3 sequence (P35372 whole entry): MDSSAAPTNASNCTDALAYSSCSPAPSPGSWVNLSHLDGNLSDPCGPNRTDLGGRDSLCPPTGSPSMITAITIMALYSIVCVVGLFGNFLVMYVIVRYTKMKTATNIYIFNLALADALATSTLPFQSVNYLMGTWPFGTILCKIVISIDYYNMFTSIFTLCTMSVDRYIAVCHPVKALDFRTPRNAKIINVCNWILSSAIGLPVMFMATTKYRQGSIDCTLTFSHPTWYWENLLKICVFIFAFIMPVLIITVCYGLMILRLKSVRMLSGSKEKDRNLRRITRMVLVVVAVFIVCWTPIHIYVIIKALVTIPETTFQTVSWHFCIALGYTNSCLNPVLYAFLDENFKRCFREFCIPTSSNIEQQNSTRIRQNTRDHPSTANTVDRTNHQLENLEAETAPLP

[6] = species on record: Homo sapiens; assay: Selectivity index, ratio of inhibition of human mu opioid receptor to inhibition of human kappa opioid receptor
[7] = species on record: Homo sapiens; assay: Selectivity index, ratio of inhibition of human delta opioid receptor to inhibition of human kappa opioid receptor
[8] = molecular target: T2, Kappa-type opioid receptor; assay: Agonist activity at human kappa opioid receptor expressed in CHO cells assessed as stimulation of […]GTPgammaS binding after 60 mins by scintillation counting relative to control; format: functional, cell-based
Outline: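 Membranes from CHO cells stably expressing human KOR (15 μg protein per tube) or MOR (7.5 μg protein per tube). Nonspecific binding with 10 μM GTPγS. Filtration, then scintillation counting. Triplicate, at least three experiments.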

[9] = molecular target: T2, Kappa-type opioid receptor; assay: Agonist activity at human kappa opioid receptor expressed in CHO cells assessed as stimulation of […]GTPgammaS binding after 60 mins by scintillation counting; format: functional, cell-based
[10] = molecular target: T2, Kappa-type opioid receptor; assay: biochemical; format: cell-based, CHO
[11] = molecular target: T2, Kappa-type opioid receptor; assay: Antagonist activity at human kappa opioid receptor expressed in CHO cells assessed as inhibition of U50488-induced […]GTPgammaS binding after 60 mins by scintillation counting; format: functional, cell-based
Outline: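 κ antagonism: hKOR-CHO membranes incubated with compound plus 100 nM U50,488.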

[12] = Displacement of [3H]-naltrindole from human delta opioid receptor expressed in CHO cells after 3 hrs by scintillation counting
[13] = molecular target: T3, Mu-type opioid receptor; assay: Agonist activity at human mu opioid receptor expressed in CHO cells assessed as stimulation of […]GTPgammaS binding after 60 mins by scintillation counting relative to control; format: functional, cell-based
[14] = molecular target: T3, Mu-type opioid receptor; assay: Antagonist activity at human mu opioid receptor expressed in CHO cells assessed as inhibition of DAMGO-induced […]GTPgammaS binding after 60 mins by scintillation counting; format: functional, cell-based
[15] = molecular target: T3, Mu-type opioid receptor; assay: Agonist activity at human mu opioid receptor expressed in CHO cells assessed as stimulation of […]GTPgammaS binding after 60 mins by scintillation counting; format: functional, cell-based
[16] = molecular target: T3, Mu-type opioid receptor; assay: Antagonist activity at human mu opioid receptor expressed in CHO cells assessed as inhibition of DAMGO-induced […]GTPgammaS binding after 60 mins by scintillation counting relative to control; format: functional, cell-based
[17] = molecular target: T1, Delta-type opioid receptor; assay: Displacement of [3H]-naltrindole from human delta opioid receptor expressed in CHO cells after 3 hrs by scintillation counting; format: cell-based
Outline: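 CHO membranes expressing human KOR or DOR incubated with radioligand and 12 compound concentrations in 1 mL 50 mM Tris-HCl, pH 7.5, at 25 °C. […] Nonspecific binding with 10 μM naloxone. Three experiments in triplicate.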

T1 sequence (P41143 whole entry): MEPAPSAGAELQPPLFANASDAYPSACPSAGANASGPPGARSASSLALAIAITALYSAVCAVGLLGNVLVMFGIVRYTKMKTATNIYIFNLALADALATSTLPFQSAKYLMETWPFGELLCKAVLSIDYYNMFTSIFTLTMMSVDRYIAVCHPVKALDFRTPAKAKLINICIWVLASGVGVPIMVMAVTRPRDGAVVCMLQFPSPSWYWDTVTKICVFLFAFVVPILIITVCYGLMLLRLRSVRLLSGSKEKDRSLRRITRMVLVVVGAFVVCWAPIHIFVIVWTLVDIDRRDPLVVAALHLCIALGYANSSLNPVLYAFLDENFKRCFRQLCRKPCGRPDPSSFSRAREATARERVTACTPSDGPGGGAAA

| SMILES | inhibition [1] [%] | Ki [5] [nM] | Selectivity ratio [6] | Selectivity ratio [7] | Ki [10] [nM] | also measured |
| --- | --- | --- | --- | --- | --- | --- |
| COc1ccc(CNc2ccc3c4c2O[C@H]2[C@@H](O)C=C[C@H]5[C@@H](C3)N(C)CC[C@@]452)cc1 | 12 | 60 | – | – | – | Selectivity ratio [2]: > 160; inhibition [3]: 54%; Selectivity ratio [4]: > 160 |
| Oc1cccc(CNc2ccc3c(c2)C[C@@H]2[C@@H]4CCCC[C@]34CCN2CC2CC2)c1 | 46 | 150 | 150 | > 10000 | 0.99 | Emax [8]: 160%; EC50 [9]: 27 nM; Activity [11]: inactive |
| Nc1ccc2c(c1)[C@@]13CCCC[C@H]1[C@@H](C2)N(CC1CCC1)CC3 | – | – | 2 | 100 | – | – |
| CN1CC[C@]23CCCC[C@H]2[C@H]1Cc1ccc(N)cc13 | – | 7.9 | – | – | 110 | Ki [12]: 1500 nM; Selectivity ratio [2]: 14; Selectivity ratio [4]: 190 |
| Oc1ccccc1CNc1ccc2c(c1)[C@@]13CCCC[C@H]1[C@@H](C2)N(CC1CC1)CC3 | – | 1.9 | 10 | 150 | 0.26 | Emax [13]: 44%; IC50 ([14]; read-out: IC50): 160 nM; EC50 [15]: 8.8 nM; Imax [16]: 47%; Emax [8]: 110%; EC50 [9]: 2.3 nM; Activity [11]: inactive; Ki [17]: 30 nM |
| CN1CC[C@]23c4c5ccc(NCc6cccc(O)c6)c4O[C@H]2[C@@H](O)C=C[C@H]3[C@H]1C5 | 31 | 7 | – | – | 910 | IC50 ([14]; cho): Not Active; EC50 [15]: 550 nM |
| Nc1ccc2c(c1)[C@@]13CCCC[C@H]1[C@@H](C2)N(CC1CC1)CC3 | – | – | 7 | 830 | – | – |
